Compounds with a hit are over-represented: about 4.2% of the library has one in this group of screens.
SKKanGAS inh: inhibitors of SKKanGAS S. pyogenes growth in kanamycin (SK-promoter or general growth effect) | BacTiter-Glo, 6 h | inhibition, % at 7.5 µM | 300,000 compounds, 1.3% hits;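 active means mean replicate score, as percent of positive control median, at least 50; inconclusive means mean below 50 but one replicate at or above 50; inactive means mean and every replicate below 50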;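 further: strain carries kanamycin resistance gene driven by streptokinase promoter and grows in 40 µg/ml kanamycin; loss of luminescence reflects streptokinase promoter inhibition or plain growth inhibition; 0% = median of DMSO wells and 100% = positive control at its reference dose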
WT yeast gro inh: growth inhibition of WT yeast, mitochondrial fusion screen. mitochondrial fusion phenotypic screen, WT strain. inhibition, % at 10 µM. 190,000 compounds, 2.1% hits. AID 1362; in the data active means inhibition above about 58%; tested in S. cerevisiae
Rad51 HR inh: blocks human Rad51 in homologous recombination; Q06609; hRad51 DNA strand exchange, fluorescence dequenching; 200,000 compounds, 0.085% hits; inhibition, % at 10 µM; AID 1385;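 active means inhibition above 40% at the single screening dose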;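 further: 0% = DMSO control wells and 100% = blanks with heterologous ssDNA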
Target sequence (Q06609 whole entry, looked up): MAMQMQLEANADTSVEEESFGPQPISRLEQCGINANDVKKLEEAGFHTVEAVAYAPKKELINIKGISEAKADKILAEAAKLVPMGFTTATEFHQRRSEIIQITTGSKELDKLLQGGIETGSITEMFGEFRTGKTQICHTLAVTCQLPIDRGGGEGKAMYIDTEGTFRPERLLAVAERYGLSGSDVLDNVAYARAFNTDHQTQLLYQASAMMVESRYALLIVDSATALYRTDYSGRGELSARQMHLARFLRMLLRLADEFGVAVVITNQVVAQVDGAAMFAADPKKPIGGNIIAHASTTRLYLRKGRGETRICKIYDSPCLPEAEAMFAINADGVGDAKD
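Material: Human Rad51 nucleoprotein filaments preassembled on unlabelled ssDNA | Also added: Labelled 47-mer dsDNA for strand exchange | Dosing: Single dose, 10 µM final compound | Schedule: 30-min compound preincubation and 15-min exchange, both room temperature | Technique: Fluorescence dequenching at 485/520 nm | Measure: Percent inhibition relative to plate controls and blanks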
Autophagy mod: autophagy modulation, high-content screen. MEF GFP-LC3 puncta imaging; test concentration mostly 10 µM. calls only at 10 µM (by protocol). 190,000 compounds, 0.98% hits;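 active means percentage of spot-positive cells more than 3 SD above its plate mean, without a fluorescence outlier flag or 80% toxicity; inconclusive means no clear call, values can overlap the other calls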;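 further: spot-positive cell cutoff set from DMSO-treated cells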
Cl transport mod: modulates chloride dependent transport by human KCC2. Q9H2X9. KCC2 cells, thallium flux FluoZin-2 fluorescence. B-score of Tl+ flux slope (higher = more flux/activation; lower = inhibition) at 10 µM. 190,000 compounds, 2.2% hits;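 active means thallium flux slope and its plate-corrected score both differing from the plate sample mean at a set confidence after two filtering rounds, in either direction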;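 further: slope of fluorescence scaled to starting intensity during 10 to 20 s after thallium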
Insulin prom up: MIN6 insulin promoter up-regulation | AID 1625 | z-score at 5 µM | 190,000 compounds, 0.3% hits | MIN6 insulin promoter-GFP reporter, high-content imaging; hits give high values;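 active means z-score above 3 at 5 µM with at least 500 cells counted in the well; inconclusive means wells under 500 cells, flagged as cytotoxic or low count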
Numbers without * were called inactive; i = inactive; ? = inconclusive; . = not tested or not shown; + = active, no number.

SMILES | SKKanGAS inh | WT yeast gro inh | Rad51 HR inh | Autophagy mod | Cl transport mod | Insulin prom up
N=C1C(c2ccccc2)=C(O)CN1c1cccc2ccccc12 | 0 | -5 | 0 | i | 0.83 | -0.8
CCCCC(=O)NC(c1ccc(N(C)C)cc1)c1ccc2cccnc2c1O (stereo not drawn) | 5 | . | . | . | . | .
COc1ccc(CCNC(=O)c2cc(-c3ccc(Cl)c(Cl)c3)oc2C)cc1 | 53* | 40 | -12 | i | 1.4 | 1.2
CCCCOC(=O)Nc1cccc(C(=O)OCC)c1 | 1 | 73* | 0 | i | 0.38 | -0.21
Cc1nn(-c2ccccc2)c2sc(C(=O)N3CCCCC3)cc12 | 24 | 14 | 12 | i | . | -0.6
O=C(c1cnn2cccnc12)N1CCN(Cc2ccc3c(c2)OCO3)CC1 | -4 | 4 | 2 | i | 0.27 | .
O=C(NC(Cc1ccccc1)C(=O)O)C1CCN(S(=O)(=O)c2ccccc2C(F)(F)F)CC1 (stereo not drawn) | -9 | . | . | . | . | .
O=C(Nc1ccc(OC(F)F)cc1)Nc1cccc(C(F)(F)F)c1 | 59* | 83* | 5 | i | -0.0039 | 1.9
Cc1ccc(S(=O)(=O)n2ccc(=O)[nH]2)cc1 | 2 | -5 | -9 | i | -2.2 | 0.43
CCOc1ccc(CN(C(=O)c2cc(=O)c3cc(C)cc(C)c3o2)C2CCS(=O)(=O)C2)cc1 (stereo not drawn) | -6 | . | . | . | . | .
Cc1cc(C)c2[nH]c(O)c(N=NC(=S)NCC3CCCO3)c2c1 (stereo not drawn) | 0 | -6 | -30 | i | 0.85 | -0.93
CCCCCOc1ccc2oc(=O)c3c(c2c1)CCCN3C(=O)CN1CCCC(C(=O)OCC)C1 (stereo not drawn) | 5 | 80* | -1 | i | -0.015 | -0.54
O=c1c2cn[nH]c2nc(SCc2c(F)cccc2F)n1-c1ccc(Cl)cc1 | 59* | 73* | -6 | i | -0.82 | -0.45
COc1ccccc1N1CCN(/N=C/C(Cl)=C/c2ccccc2)CC1 | 2 | . | . | . | 0.27 | .
CN(CC(=O)NCc1ccco1)S(=O)(=O)c1ccc(F)cc1 | -4 | . | . | . | . | .
N=C1/C(=C\c2ccc(-c3cccc(C(=O)O)c3)o2)C(=O)N=C2SC=C(c3ccccc3)N12 | 79* | . | -3 | . | -1.6 | 0.04
COc1ccc(C(=O)c2cn[nH]c2-c2cc(C)ccc2O)cc1 | -4 | . | . | . | . | .
CCc1ccc(NC(=O)CCn2cccc2)cc1 | -2 | 2 | -3 | i | -0.018 | 0.37
O=C(NC(=S)Nc1nc2ccccc2s1)c1cccs1 | 5 | 34 | -11 | i | 72* | 0.25
COc1ccc(NC(=O)c2csc(Cc3ccc(Cl)cc3)n2)cc1 | 19 | 59* | -8 | i | . | 0.09
Nc1nc(-c2ccc3c(c2)OCCO3)cs1 | 0 | -4 | -7 | i | 0.011 | -0.51
C=CCNC(=O)C1COc2ccccc2O1 (stereo not drawn) | -2 | . | -6 | . | 0.57 | 0.23
CCOC(=O)c1c(NC(=O)CSc2nnc(-c3ccc(OC)cc3)o2)sc2c1CCC2 | -1 | . | 1 | + | -0.033 | .
Cc1cccc2cc3c(nc12)SC(=NCC1CCCO1)N(Cc1ccco1)C3 (stereo not drawn) | 40 | 4 | -1 | i | 1.3 | -1.1
COc1ccc(Cl)cc1-c1n[nH]c(=S)n1C1CCCCC1 | 2 | -1 | 6 | i | 0.026 | 0.6
SMILES | SKKanGAS inh | WT yeast gro inh | Rad51 HR inh | Autophagy mod | Cl transport mod | Insulin prom up
Cc1cc(C)c(C#N)c(N2CCN(c3ccccc3F)CC2)n1 | 50* | . | . | . | . | .
O=C(Cc1ncc(C(F)(F)F)cc1Cl)NCc1ccco1 | 3 | 2 | -2 | i | 0.53 | -0.45
COc1cc2[nH]c(=S)n(C3CC3)c(=O)c2cc1OC | 2 | -8 | 3 | i | -1.3 | -0.22
O=C(/C=C/c1ccc(Cl)cc1Cl)Nc1ccncc1 | -5 | 40 | -10 | i | 0.35 | .
Cc1ccc(Cl)cc1N1CCN(C(=O)c2cn(C)c(=O)c3c2c2ccccc2n3C)CC1 | 82* | 15 | 0 | i | 0.55 | -1.8
CC1CCc2sc(C(=O)NNC(=S)NCC3CCCO3)cc2C1 (stereo not drawn) | -11 | . | . | . | . | .
COc1cccc(N2CCN(c3ncnc4c3[nH]c3ccc(F)cc34)CC2C)c1 (stereo not drawn) | ? | 79* | 3 | + | -1 | -3.7
Cc1ccc(NC(=O)CN(C)Cc2nc3c(Br)cc(Br)cc3c(=O)[nH]2)cc1 | 60* | 5 | -6 | i | -0.006 | 0.51
CC(C)C(=O)Nc1ncc(C(F)(F)F)cc1Cl | -2 | -12 | 10 | i | 0.13 | 0.36
CCc1cc(C(=O)NNC(=S)Nc2cccc(C)c2)cs1 | -4 | 6 | -1 | i | 9.3* | -0.4
Cc1ccccc1NC(=O)C(=O)N/N=C/c1cccc(Br)c1 | 0 | -4 | -9 | i | 0.68 | 0.01
CC12CCC(C(=O)Nc3cccc(Cl)c3Cl)([C@H](Br)C1=O)C2(C)C (stereo partly drawn) | 54* | . | 15 | . | -0.4 | -0.81
c1ccc(-c2csc3ncnc(NCC4COc5ccccc5O4)c23)cc1 (stereo not drawn) | 2 | 72* | 21 | i | 1.1 | -0.16
CCOP(=O)(OCC)c1nc(-c2cccc3ccccc23)oc1NCCc1ccc(OC)cc1 | 13 | 70* | 8 | i | -0.1 | -0.05
O=C(NC(=S)N1CCCc2ccccc21)c1ccc(Cl)cc1 | . | 48 | -2 | i | 57* | 1.2
CN(C)c1ccc(/C=C/c2ccc3ccccc3[n+]2C)cc1 | ? | 87 | 12 | + | -1 | ?
CCOC(=O)c1cc(NC(=O)c2ccccc2)c(=O)n2c1oc1ccccc12 | 4 | -1 | -17 | i | 0.087 | -0.45
O=C(NC(=S)NNC(=O)c1ccccc1[N+](=O)[O-])c1ccc(Br)cc1 | 63* | . | . | . | . | .
CN(/N=C/c1ccc(O)cc1O)c1nc(-c2ccccc2)cc(-c2ccccc2)n1 | 71* | -9 | . | i | -0.11 | 0.69
Cc1ccc(C(=O)Nc2ncccc2O)cc1S(=O)(=O)N1CCCCC1 | 5 | . | . | . | . | .
O=c1c2ccccc2sn1-c1cc(S(=O)(=O)N2CCOCC2)ccc1N1CCOCC1 | 76* | 2 | -5 | i | . | 0.95
CCOC(=O)C1CCCN(C(=O)c2cnn3c(C(F)(F)F)cc(-c4ccccc4)nc23)C1 (stereo not drawn) | -5 | -21 | 1 | i | -0.23 | -1.3
COc1ccc(-n2c(-c3ccc(Br)cc3)n[nH]c2=S)cc1 | 1 | . | . | . | . | .
Oc1ccc(CN2CCCCC2)c2cccnc12 | -7 | -9 | . | i | 0.61 | .
Clc1ccccc1Cn1c(/C=C/c2ccco2)nc2ccccc21 | 1 | 78* | . | i | -0.3 | 0.38
O=C(CN1CCN(c2ccc(O)cc2)CC1)Nc1ccc(SC(F)F)cc1 | 9 | -3 | 4 | i | 0.034 | -0.86
CN(C(=O)c1ccccc1C(=O)OCC(=O)c1ccc(Br)cc1)c1ccccc1 | 3 | . | . | . | . | .
COc1ccccc1NS(=O)(=O)c1cc(C(=O)N2CC(C)CC(C)C2)ccc1C (stereo not drawn) | -11 | 26 | -4 | i | -0.81 | -0.56
